Series [1] is described as follows: Cytotoxicity against human K562 cells after 72 hrs by MTT assay. The series is classed as cell-based. The procedure, abridged:
(§1)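 Cells were exposed to serial dilutions of compound for 72 h at 37 °C in 5% CO2. MTT was then added for another 3 h, and formazan was dissolved in SDS/DMF lysing buffer at pH 4.7. Absorbance was read at 550 nm against a 650 nm reference. […] Media: HMEC-1 in MCDB 131 with 10% FCS, EGF and hydrocortisone; K562 and WEHI 13 in RPMI 1640 with 10% FCS; HDF in DMEM with 10% FCS.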

In series [2] the test system is Plasmodium falciparum. Briefly: Ratio of IC50 for chloroquine-resistant Plasmodium falciparum W2 to IC50 for chloroquine-sensitive Plasmodium falciparum D10.
Series [3] is described as follows: Cytotoxicity against HMEC1 cells after 72 hrs by MTT assay. The note with it: human. The series is classed as cell-based, HMEC-1. The procedure, abridged:
as §1
A general note: Tetrazolium dyes change colour on reduction, which living cells bring about.

Series [4] can be described thus: Cytotoxicity against mouse WEHI13 cells after 72 hrs by MTT assay. Format: cell-based. The procedure, abridged:
as §1

Series [5] concerns Plasmodium falciparum. Briefly: Ratio of chloroquine IC50 to compound IC50 for chloroquine-sensitive Plasmodium falciparum D10.
The subject of series [6] is Plasmodium falciparum. Briefly: Antimalarial activity against chloroquine-resistant Plasmodium falciparum W2 infected in human A+ erythrocytes after 72 hrs by parasite LDH assay. The note with it: W2, 72 h. The series is classed as functional, organism-based. The procedure, abridged:
(§2)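 P. falciparum (D10 CQ-sensitive; W2 CQ-resistant) kept at 5% hematocrit in human A+ red cells in RPMI 1640 with 1% AlbuMax, hypoxanthine, 20 mM Hepes and glutamine, at 37 °C under 1% O2/5% CO2/94% N2. Asynchronous cultures (1–1.5% parasitaemia, 1% final hematocrit) were exposed to serial dilutions (final DMSO <1%) for 72 h. pLDH activity was read at OD650. IC50 given as mean ± SD of ≥3 experiments run in duplicate.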

Series [7] has as its system Plasmodium falciparum. Briefly: Antimalarial activity against chloroquine-sensitive Plasmodium falciparum D10 infected in human A+ RBC after 72 hrs by parasite LDH assay. Format: functional, organism-based. As to conditions: D10, 72 h. The procedure, abridged: as §2
The nature of series [8]: Lipid accumulation ratio of the compound at pH 7.4. The series is classed as physicochemical.
Series [9] is described as follows: Distribution coefficient, log D of the compound at pH 7.4. The series is classed as physicochemical. As to conditions: octanol/water.
Series [10] in a line: Octanol-water partition coefficient, log P of the compound. Format: physicochemical.
Series [11] is described as follows: Vacuolar accumulation ratio of the compound at pH 5.2. Format: ADME.
Series [12] deals with Plasmodium falciparum. In words: Ratio of chloroquine IC50 to compound IC50 for chloroquine-resistant Plasmodium falciparum W2.
Series [13] in a line: Inhibition of beta-hematin formation assessed as molar equivalents by BHIA assay relative to hemin. Format: functional.
A short description of series [14]: Cytotoxicity against HDF after 72 hrs by MTT assay. Format: cell-based. As to conditions: human. The procedure, abridged: as §1

Take `CCN(CC)Cc1cc(-c2ccccc2)n(Nc2ccnc3cc(Cl)ccc23)c1C`: the CC50 (usually the concentration giving 50% cytotoxicity) at 72 h in [1] came out at 3620 nM; in [3], 16700 nM; in [4], 4380 nM. Besides, the “Ratio IC50” value in the series on Plasmodium falciparum [2] amounted to 1.4.

For `Cc1c(CN2CCCC2)cc(-c2ccc(F)cc2)n1Nc1ccnc2cc(Cl)ccc12`, the “Ratio IC50” value in the series with Plasmodium falciparum [5] turned out to be 0.8; in the series with Plasmodium falciparum [2], 2.4; with Plasmodium falciparum [12] it was 5.7. Moreover, the results for the IC50 in the series on Plasmodium falciparum [6] and in the series on Plasmodium falciparum [7] were 78.1 nM and 32.6 nM, respectively. The results for the Ratio in [8] and in series [11] were 2818.4 and 1548.8, respectively. For the same compound, in series [9], the logD (as a rule, the decadic logarithm of the distribution of all forms, ionised or not, between an organic phase and buffer at a given pH) was 3.45. For the same compound, the CC50 at 72 h in series [1] amounted to 1660 nM; in [3], 10100 nM; in [4] it was 2710 nM. The logP (usually the decadic logarithm of the partition coefficient of the neutral form, usually between octanol and water) in [10] was found to be 4.86.

As for `Cc1c(CN2CCCC2)cc(-c2ccc(Cl)cc2)n1CCCNc1ccnc2cc(Cl)ccc12`, the figures for the “Ratio IC50” value in the series with Plasmodium falciparum [5], in the series with Plasmodium falciparum [2] and with Plasmodium falciparum [12] were 0.8, 10.7 and 1.7, respectively. In addition, the IC50 amounted to 243 nM in the series with Plasmodium falciparum [6], 0.82 equivalents in series [13] and 22.7 nM in the series with Plasmodium falciparum [7]. For the same compound, the Ratio was 223.9 in series [8] and 24547.1 in series [11]. The compound also returned a logD in [9] of 2.35. For the same compound, the logP in [10] amounted to 4.38.

Consider `CCN(CC)Cc1cc(-c2ccc(Cl)cc2)n(Nc2ccnc3cc(Cl)ccc23)c1C`, for which the “Ratio IC50” value in the series with Plasmodium falciparum [2] came out at 1.6. Further, the CC50 at 72 h amounted to 5810 nM in series [3] and 1450 nM in series [4].

As to `Cc1ccc(-c2cc(CN3CCCC3)c(C)n2Nc2ccnc3cc(Cl)ccc23)cc1`, the “Ratio IC50” value is 0.6 with Plasmodium falciparum [5], 2.1 with Plasmodium falciparum [2] and 5.4 in the series with Plasmodium falciparum [12]. Moreover, the IC50 is 65.8 nM with Plasmodium falciparum [6], 0.45 equivalents in series [13] and 30.7 nM in the series on Plasmodium falciparum [7]. Further, the Ratio in series [8] came out at 8128.3; in [11] it was 1862.1. In series [9], the logD is 3.91. The CC50 at 72 h in [14] is 13200 nM; in [3], 7150 nM; in [4], 4480 nM. The compound also displayed a logP in series [10] of 5.19.

For `CCN(CC)Cc1cc(-c2ccc(Cl)cc2)n(CCCNc2ccnc3cc(Cl)ccc23)c1C`, the “Ratio IC50” value with Plasmodium falciparum [5] amounted to 0.7; in the series with Plasmodium falciparum [2] it was 6.9; in the series on Plasmodium falciparum [12] it was 2.3. The values for the IC50 in the series with Plasmodium falciparum [6] and in the series on Plasmodium falciparum [7] were 180 nM and 26 nM, respectively.

With `Cc1c(CN2CCCC2)cc(-c2ccc(C(F)(F)F)cc2)n1Nc1ccnc2cc(Cl)ccc12`, the results for the “Ratio IC50” value in the series on Plasmodium falciparum [5], in the series on Plasmodium falciparum [2] and in the series with Plasmodium falciparum [12] were 0.5, 1 and 6.7, respectively. For the same compound, the values for the IC50 in the series with Plasmodium falciparum [6] and in the series with Plasmodium falciparum [7] were 59 nM and 58 nM, respectively. Further, the Ratio in [8] came out at 52480.8; in series [11] it was 912. In [9], this compound gave a logD of 4.72. For the same compound, the figures for the CC50 at 72 h in series [1], in series [3] and in [4] were 1220 nM, 4700 nM and 2680 nM, respectively. In [10], this compound had a logP of 5.28.

For `CCN(CC)Cc1cc(-c2ccc(N)cc2)n(Nc2ccnc3cc(Cl)ccc23)c1C`, the “Ratio IC50” value was 0.5 in the series on Plasmodium falciparum [5], 5.8 with Plasmodium falciparum [2] and 0.9 in the series with Plasmodium falciparum [12]. The IC50 in the series on Plasmodium falciparum [6] worked out at 313 nM; in the series on Plasmodium falciparum [7], 53.4 nM.

With `Cc1c(CN2CCCC2)cc(-c2ccccc2)n1Nc1ccnc2cc(Cl)ccc12`, the IC50 in series [13] came to 0.54 equivalents. Also, the values for the Ratio in series [8] and in [11] were 1905.5 and 1698.2, respectively. In series [9], the logD is 3.28. Moreover, the values for the CC50 at 72 h in series [1], in series [3] and in [4] were 2920 nM, 12900 nM and 3880 nM, respectively. Moreover, in the series with Plasmodium falciparum [2], the “Ratio IC50” value was found to be 3.3. Further, in [10], the log partition coefficient (logP) is 4.6.

As for `Cc1c(CN2CCCC2)cc(-c2ccc(Cl)cc2)n1Nc1ccnc2cc(Cl)ccc12`, the IC50 in series [13] is 0.36 equivalents. Further, the Ratio is recorded as 11481.5 in series [8] and 1513.6 in series [11]. Also, in [9], the logD worked out at 4.06. Moreover, the “Ratio IC50” value in the series with Plasmodium falciparum [2] was 1.6. Also, the CC50 at 72 h in series [3] worked out at 7180 nM; in series [4], 2060 nM. The lipophilicity (logP) in series [10] is 5.17.

Regarding `CCN(CC)Cc1cc(-c2ccc(F)cc2)n(Nc2ccnc3cc(Cl)ccc23)c1C`, the “Ratio IC50” value is reported as 0.5 with Plasmodium falciparum [5], 1.3 in the series on Plasmodium falciparum [2] and 5 with Plasmodium falciparum [12]. In addition, the IC50 in the series with Plasmodium falciparum [6] was found to be 79.8 nM; in the series with Plasmodium falciparum [7], 61.6 nM. For the same compound, the CC50 at 72 h came to 2360 nM in [1], 18600 nM in [3] and 3020 nM in series [4].

As for `Cc1c(CN2CCCC2)cc(-c2ccc(N)cc2)n1Nc1ccnc2cc(Cl)ccc12`, the “Ratio IC50” value amounted to 0.5 in the series on Plasmodium falciparum [5], 10.6 with Plasmodium falciparum [2] and 0.5 with Plasmodium falciparum [12]. For the same compound, the IC50 came out at 455 nM with Plasmodium falciparum [6] and 43.1 nM in the series on Plasmodium falciparum [7]. The Ratio in [8] is given as 107.1; in [11], 16982.4. In addition, the logD in series [9] stood at 2.03. The same compound came in with a logP in series [10] of 4.38.

Turning to `CCN(CC)CCCC(C)Nc1ccnc2cc(Cl)ccc12` (stereo unspecified) [CHLOROQUINE], in [13], the IC50 was 1.27 equivalents. In addition, the CC50 at 72 h in series [1] was above 25000 nM; in series [14] it was above 38000 nM; in series [3], above 32000 nM; in [4], above 38000 nM.

Regarding `CCN(CC)Cc1cc(-c2ccc(C)cc2)n(Nc2ccnc3cc(Cl)ccc23)c1C`, the “Ratio IC50” value is on record as 0.6 in the series with Plasmodium falciparum [5], 1.7 in the series with Plasmodium falciparum [2] and 6.4 with Plasmodium falciparum [12]. In addition, the IC50 with Plasmodium falciparum [6] came out at 55.4 nM; in the series with Plasmodium falciparum [7] it was 32.7 nM. Further, the 50% cytotoxic concentration (CC50) at 72 h worked out at 10300 nM in series [14], 7050 nM in series [3] and 3650 nM in series [4].

For the origin of these results see ChEMBL document CHEMBL1221400, “Synthesis, antimalarial activity, and cellular toxicity of new arylpyrrolylaminoquinolines” (Bioorg Med Chem, 2010).
